Experimental data taken from article PMC11223199 (ACS Omega, 2024).

How the values were obtained:
DeHa4 = assay: fluoride ion probe, Lineweaver-Burk; assay type: biochemical, Delftia acidovorans; conditions: pH 7, PBS, 37 °C, 28 h
In short: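 Cobalt-affinity-purified enzyme from E. coli BL21 DE3 (pET15b), 250 μg in 0.5 mL with MFA (0.4–3 mM) or DFA (10–120 mM), 28 h, 250 rpm. Samples diluted in low-level TISAB and water, then read by fluoride electrode against NaF calibration (0–20 μM, second-order polynomial fit). Product equals fluoride for MFA and half of fluoride for DFA. Velocity is product per hour. 4–6 independent runs.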

DeHa2 = biological target: T1, DeHa2 (Delftia acidovorans, UniProt Q7DI63); assay: fluoride ion probe, Lineweaver-Burk; assay type: biochemical; conditions: pH 7, PBS, 37 °C, 28 h
T1 sequence (Q7DI63 1-224): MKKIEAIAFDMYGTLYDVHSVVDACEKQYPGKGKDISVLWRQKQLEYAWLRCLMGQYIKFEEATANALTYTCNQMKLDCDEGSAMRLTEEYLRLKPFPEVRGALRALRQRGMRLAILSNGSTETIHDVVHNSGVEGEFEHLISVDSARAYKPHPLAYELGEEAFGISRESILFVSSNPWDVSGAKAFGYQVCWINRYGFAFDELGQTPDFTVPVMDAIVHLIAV

Structure (SMILES)	Km (DeHa4) [mM]	Km (DeHa2) [mM]
O=C(O)C(F)F [DFA, difluoroacetate]	39 ± 2.36	–
O=C(O)CF [MFA, monofluoroacetate]	2.19 ± 0.37	5.47 ± 1.54
